Laboratory results: ChEMBL document CHEMBL1134486, “Synthesis and biological evaluation of purine-containing butenolides” (J Med Chem, 2001)
Values belong to the compound of their own block, whether it stands above or below them.

Columns and labels:
[1] = tested on: HeLa; assay: Concentration required to cause microscopically visible change or disruption in about 50% of cell sheet of HeLa cells; format: functional, cell-based, Homo sapiens
Outline: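 HeLa cells exposed to compounds at different concentrations; toxicity scored as morphological change, value is concentration causing microscopically visible change or disruption in about 50% of the cell sheet; mean of duplicate determinations.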

[2] = Anticancer activity carried out in vitro against human T-lymphocyte CEM/0; format: functional; settings: CCRF-CEM
Outline: (§1)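 Cells grown in DMEM with 10% FBS, 2.0 mM glutamine, penicillin/streptomycin, 5% CO2, 37 °C; exponential-phase cells (200 cells/mL) given compounds at various concentrations, counted at 24, 48, 72 h; IC50 for 50% proliferation inhibition at 72 h from dose-response curves of two independent experiments.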

[3] = tested on: HeLa; assay: Ability to inhibit cytopathogenicity of herpes simplex type 1 virus (KOS) in HeLa cell culture; format: functional, cell-based; settings: Homo sapiens
Outline: (§2)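 Inhibition of virus-induced cytopathogenicity measured in HeLa cell culture; IC50 derived by linear regression, mean of duplicate determinations.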

[4] = tested on: L1210; assay: Anticancer activity carried out in vitro against murine leukemia L1210; format: functional, cell-based; settings: Mus musculus; outline: as §1
[5] = tested on: HeLa; assay: Ability to inhibit cytopathogenicity of thymidine kinase-positive(TK+) strain of Varicella zoster virus (YS) in HeLa cell culture; format: functional, cell-based; settings: Homo sapiens; outline: as §2
[6] = tested on: MCF7; assay: Anticancer activity carried out in vitro against breast carcinoma MCF-7; format: functional, cell-based; settings: Homo sapiens; outline: as §1
[7] = tested on: P388; assay: Anticancer activity carried out in vitro against murine leukemia P388; format: functional, cell-based; settings: Mus musculus; outline: as §1
[8] = tested on: HeLa; assay: Ability to inhibit cytopathogenicity of thymidine kinase-deficient (TK-) strain of Varicella zoster virus (YS/R) in HeLa cell culture; format: functional, cell-based; settings: Homo sapiens; outline: as §2
[9] = Anticancer activity carried out in vitro against human T-lymphocyte Molt4/C8; format: functional, cell-based; settings: MOLT-4; outline: as §1
[10] = target: T1, Adenosine deaminase (Bos taurus, UniProt P56658); assay: Rate of deamination in the presence of calf mucosal adenosine deaminase (ADA)
T1 sequence (P56658 whole entry): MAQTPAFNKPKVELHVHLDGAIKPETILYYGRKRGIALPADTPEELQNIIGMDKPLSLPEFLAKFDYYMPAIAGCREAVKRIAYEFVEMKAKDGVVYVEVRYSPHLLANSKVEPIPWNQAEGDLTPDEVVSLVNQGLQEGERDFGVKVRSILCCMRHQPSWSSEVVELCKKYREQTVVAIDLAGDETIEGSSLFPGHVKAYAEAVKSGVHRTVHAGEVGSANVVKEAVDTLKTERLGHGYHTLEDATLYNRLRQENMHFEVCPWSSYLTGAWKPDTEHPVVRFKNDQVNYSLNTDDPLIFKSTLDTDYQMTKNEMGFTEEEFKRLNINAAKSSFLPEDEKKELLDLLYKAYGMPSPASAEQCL
Outline: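 Deamination rates followed with calf mucosal ADA (EC 3.5.4.4) in buffer solutions; Km and Vmax relative to adenosine as substrate; inhibition (Ki) assessed with adenosine as substrate.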

[11] = tested on: HeLa; assay: Ability to inhibit cytopathogenicity of herpes simplex type 2 virus (G) in HeLa cell culture; settings: Homo sapiens

SMILES: COC1=C(OC)C(O)(CCn2cnc3c(Cl)ncnc32)OC1=O (stereo in doubt; (-)-4)
- IC50 ([1]; hela): 132 µM

SMILES: COC1=C(OCc2ccc([N+](=O)[O-])cc2)/C(=C\Cn2cnc3c(Cl)ncnc32)OC1=O
- IC50 [2]: 3.98 µM
- IC50 [3]: 9.83 µM
- IC50 ([1]; Homo sapiens, HeLa): 19.3 µM
- IC50 [4]: 5.81 µM
- IC50 [5]: 4.4 µM
- IC50 [6]: 15.4 µM
- IC50 [7]: 6.49 µM
- IC50 [8]: 1.03 µM
- IC50 [9]: 7.35 µM

SMILES: Nc1ccn([C@@H]2O[C@H](CO)[C@@H](O)[C@@H]2O)c(=O)n1 [CYTARABINE]
- IC50 [2]: 0.78 µM
- IC50 [4]: 0.17 µM
- IC50 [6]: 1.03 µM
- IC50 [7]: 0.14 µM
- IC50 [9]: 0.65 µM

SMILES: Nc1nc2c(ncn2COCCO)c(=O)[nH]1 [ACYCLOVIR]
- IC50 [3]: 0.11 µM
- IC50 ([1]; Homo sapiens, HeLa): 254 µM
- IC50 [11]: 0.19 µM
- IC50 [5]: 8.71 µM
- IC50 [8]: 26.4 µM

SMILES: COC1=C(OC)/C(=C/C(n2cnc3c(Cl)ncnc32)P(=O)(OC)OC)OC1=O (stereo not given)
- IC50 [2]: 96 µM
- IC50 [3]: 13.2 µM
- IC50 ([1]; Homo sapiens, HeLa): 28.1 µM
- IC50 [4]: 16.2 µM
- IC50 [5]: 10.2 µM
- IC50 [6]: 90.1 µM
- IC50 [7]: 14.3 µM
- IC50 [8]: 5.03 µM
- IC50 [9]: 12.5 µM

SMILES: COC1=C(OC)/C(=C/Cn2cnc3c(Cl)ncnc32)OC1=O
- IC50 [2]: 4.71 µM
- IC50 [3]: 10.9 µM
- IC50 ([1]; Homo sapiens, HeLa): 23.4 µM
- IC50 [4]: 4.52 µM
- IC50 [5]: 5.92 µM
- IC50 [6]: 16.9 µM
- IC50 [7]: 8.12 µM
- IC50 [8]: 1.62 µM
- IC50 [9]: 5.97 µM

Further lines, results first:

- IC50 [2]: > 120 µM
- Ki [10]: > 800 µM
- IC50 [3]: > 128 µM
- IC50 ([1]; Homo sapiens, HeLa): 157 µM
- IC50 [4]: > 120 µM
- IC50 [5]: > 128 µM
- IC50 [6]: > 120 µM
- IC50 [7]: > 120 µM
- IC50 [8]: > 128 µM
- IC50 [9]: > 120 µM
SMILES: COC1=C(OC)C(O)(CCn2cnc3c(N)ncnc32)OC1=O (stereo not given)

- IC50 [2]: > 120 µM
- IC50 [3]: > 128 µM
- IC50 ([1]; Homo sapiens, HeLa): 149 µM
- IC50 [4]: > 120 µM
- IC50 [5]: > 128 µM
- IC50 [6]: > 120 µM
- IC50 [7]: > 120 µM
- IC50 [8]: > 128 µM
- IC50 [9]: > 120 µM
SMILES: COC1=C(OC)C(O)(CCn2cnc3c(Cl)ncnc32)OC1=O (racemic)

- IC50 [2]: 84.5 µM
- Ki [10]: 316 µM
- IC50 [3]: 14.5 µM
- IC50 ([1]; Homo sapiens, HeLa): 42.4 µM
- IC50 [4]: 93.4 µM
- IC50 [5]: 12.8 µM
- IC50 [6]: > 120 µM
- IC50 [7]: 2.67 µM
- IC50 [8]: 6.07 µM
- IC50 [9]: 78.5 µM
SMILES: COC1=C(OC)/C(=C/Cn2cnc3c(N)ncnc32)OC1=O

- IC50 [2]: 5.04 µM
- IC50 [3]: 7.24 µM
- IC50 ([1]; Homo sapiens, HeLa): 20.2 µM
- IC50 [4]: 6.03 µM
- IC50 [5]: 6.32 µM
- IC50 [6]: 14.2 µM
- IC50 [7]: 7.42 µM
- IC50 [8]: 0.89 µM
- IC50 [9]: 6.16 µM
SMILES: COC1=C(OCc2ccc([N+](=O)[O-])cc2)C(=O)O/C1=C/Cn1cnc2c(Cl)ncnc21

- IC50 [2]: > 120 µM
- IC50 [3]: 28.4 µM
- IC50 ([1]; Homo sapiens, HeLa): 17 µM
- IC50 [4]: > 120 µM
- IC50 [5]: 37.5 µM
- IC50 [6]: > 120 µM
- IC50 [7]: > 120 µM
- IC50 [8]: 34.7 µM
- IC50 [9]: > 120 µM
SMILES: O=C1O/C(=C/Cn2cnc3c(Cl)ncnc32)C(OCc2ccc([N+](=O)[O-])cc2)=C1OCc1ccc([N+](=O)[O-])cc1
